From ChEMBL document CHEMBL3785077 (J Med Chem, 2016)
Activity calls are given as the source filed them. The calls are words filed in the database; no cut-off is given here.

What was measured:
[1] = target: T1, Acetylcholinesterase (Homo sapiens, UniProt P22303); test: Inhibition of human acetylcholinesterase using […] as substrate at 50 uM preincubated for 4.5 mins followed by substrate addition measured after 2.5 mins by Ellman's spectrophotometric method
[2] = test system: HT-22; test: Neuroprotective activity against glutamate-induced oxycytotic cell death in mouse HT22 cells assessed as cell viability at 25 uM after 24 hrs by MTT assay; format: functional, cell-based
Summary of the method: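 Murine hippocampal HT-22 cells in high-glucose DMEM with 10% heat-inactivated FCS, 37 °C, 5% CO2. MTT (4 mg/mL in PBS, diluted 1:10 in medium) for 3 h, lysis in 10% SDS pH 4.1, absorbance 560 nm; viability as % of untreated cells.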

[3] = test system: HT-22; test: Neuroprotective activity against glutamate-induced oxycytotic cell death in mouse HT22 cells assessed as cell viability at 1 uM after 24 hrs by MTT assay; format: functional, cell-based
Summary of the method: (§1)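 Murine hippocampal HT-22 cells in high-glucose DMEM with 10% heat-inactivated FCS, 37 °C, 5% CO2. […] MTT (4 mg/mL in PBS, diluted 1:10 in medium) for 3 h, lysis in 10% SDS pH 4.1, absorbance 560 nm; viability as % of untreated cells.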

[4] = Antioxidant activity assessed as trolox equivalents of AAPH radical scavenging activity preincubated for 15 mins followed by AAPH addition measured every 60 secs for 90 mins by ORAC assay; format: physicochemical; details: 1.5 h
Summary of the method: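 ORAC-FL: compound (1−5 μM) with fluorescein (300 nM final) in 75 mM phosphate buffer pH 7.4, 15 min at 37 °C, then AAPH (12 mM final). Fluorescence read every 60 s for 90 min (ex 485/em 535 nm). […] Samples in quadruplicate, ≥4 independent runs.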

[5] = Neurotoxicity against mouse HT22 cells assessed as cell viability at 1 and 5 uM after 24 hrs by MTT assay; format: toxicity, cell-based; details: ht-22, 24 h
Summary of the method: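 HT-22 murine hippocampal cells grown in high-glucose DMEM plus 10% heat-inactivated FCS at 37 °C, 5% CO2. After 24 h culture in plates, treated 24 h with compound (DMSO ≤0.1% final) without glutamate. Viability read by MTT (3 h), SDS lysis buffer pH 4.1, absorbance at 560 nm, given as percent of untreated control.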

[6] = target: T2, Cholinesterase (Equus caballus, UniProt P81908); test: Inhibition of equine serum butyrylcholinesterase using […] as substrate preincubated for 4.5 mins followed by substrate addition measured after 2.5 mins by Ellman's spectrophotometric method
Summary of the method: (§2)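 Ellman assay at 25 °C in phosphate buffer pH 8.0. Enzyme (AChE from human erythrocytes, BChE from equine or human serum; 2.5 units/mL stock with 2 mg/mL BSA) and DTNB (0.3 mM in assay) preincubated with compound from ethanol stocks (1 nM−1 mM in assay). Acetyl- or butyrylthiocholine added (452 μM in assay), absorbance at 412 nm after 2.5 min. Ethanol control, triplicates, IC50 from activity vs log concentration.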

[7] = test system: HT-22; test: Neuroprotective activity against glutamate-induced oxycytotic cell death in mouse HT22 cells assessed as cell viability at 5 uM after 24 hrs by MTT assay; format: functional, cell-based; summary of the method: as §1
[8] = test system: HT-22; test: Neuroprotective activity against glutamate-induced oxycytotic cell death in mouse HT22 cells assessed as cell viability at 5 to 25 uM after 24 hrs by MTT assay; format: functional, cell-based
Summary of the method: (§3)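 Murine hippocampal HT-22 cells in high-glucose DMEM with 10% heat-inactivated FCS, 37 °C, 5% CO2. […] MTT 3 h, SDS lysis, absorbance at 560 nm, viability as % of untreated cells.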

[9] = target: Cholinesterase (Equus caballus) (UniProt P81908); test: (§4) Pseudo-irreversible inhibition of equine serum butyrylcholinesterase assessed as apparent affinity between enzyme and inhibitor at equilibrium state using p-nitrophenyl butyrate as substrate preincubated for 5 to 40 mins followed by substrate addition by double reciprocal plot analysis
[10] = target: T1, Acetylcholinesterase; test: Inhibition of human acetylcholinesterase using […] as substrate at 100 uM preincubated for 4.5 mins followed by substrate addition measured after 2.5 mins by Ellman's spectrophotometric method
[11] = target: T2, Cholinesterase; test: Inhibition of equine serum butyrylcholinesterase using […] as substrate preincubated for 30 mins followed by substrate addition measured after 2.5 mins by Ellman's spectrophotometric method
Summary of the method: as §2, with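 “assay).” for “assay). Acetyl- or butyrylthiocholine added (452 μM in assay), absorbance at 412 nm after 2.5 min.”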

[12] = target: Cholinesterase (Equus caballus) (UniProt P81908); test: Pseudo-irreversible inhibition of equine serum butyrylcholinesterase assessed as decarbamoylation rate using […] as substrate preincubated for 1 hr followed by 1000 fold dilution
Summary of the method: (§5)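 Enzyme incubated 1 h with inhibitor at a fully inhibiting concentration, then diluted 1:1000 in assay buffer. Activity measured by Ellman assay at various times after dilution, with uninhibited enzyme treated the same way as control. First-order fit of activity recovery gives k4.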

[13] = target: Cholinesterase (Equus caballus) (UniProt P81908); test: as §4, with “assessed as ratio of carbamoylation rate of inhibitor to apparent affinity” for “assessed as apparent affinity”
[14] = target: Cholinesterase (Homo sapiens, UniProt P06276); test: Inhibition of human butyrylcholinesterase using […] as substrate preincubated for 30 mins followed by substrate addition measured after 2.5 mins by Ellman's spectrophotometric method; summary of the method: as §2
[15] = target: Cholinesterase (Equus caballus) (UniProt P81908); test: Pseudo-irreversible inhibition of equine serum butyrylcholinesterase assessed as carbamoylation rate of inhibitor from reversible enzyme inhibitor complex to carbamoylated enzyme using p-nitrophenyl butyrate as substrate preincubated for 5 to 40 mins followed by substrate addition by double reciprocal plot analysis
[16] = target: Cholinesterase (Equus caballus) (UniProt P81908); test: Pseudo-irreversible inhibition of equine serum butyrylcholinesterase assessed as half life for carbamoylated enzyme using […] as substrate preincubated for 1 hr followed by 1000 fold dilution; summary of the method: as §5
[17] = Neurotoxicity against mouse HT22 cells assessed as cell viability up to 10 uM after 24 hrs by MTT assay; format: toxicity, cell-based, HT-22; details: read-out: Activity; summary of the method: as §3
[18] = target: T1, Acetylcholinesterase; test: Inhibition of human acetylcholinesterase using […] as substrate at 10 uM preincubated for 4.5 mins followed by substrate addition measured after 2.5 mins by Ellman's spectrophotometric method
[19] = Neurotoxicity against mouse HT22 cells assessed as decrease in cell viability at 25 uM after 24 hrs by MTT assay; format: toxicity, cell-based; details: ht-22, 24 h; summary of the method: as §3

T2 sequence (P81908 whole entry): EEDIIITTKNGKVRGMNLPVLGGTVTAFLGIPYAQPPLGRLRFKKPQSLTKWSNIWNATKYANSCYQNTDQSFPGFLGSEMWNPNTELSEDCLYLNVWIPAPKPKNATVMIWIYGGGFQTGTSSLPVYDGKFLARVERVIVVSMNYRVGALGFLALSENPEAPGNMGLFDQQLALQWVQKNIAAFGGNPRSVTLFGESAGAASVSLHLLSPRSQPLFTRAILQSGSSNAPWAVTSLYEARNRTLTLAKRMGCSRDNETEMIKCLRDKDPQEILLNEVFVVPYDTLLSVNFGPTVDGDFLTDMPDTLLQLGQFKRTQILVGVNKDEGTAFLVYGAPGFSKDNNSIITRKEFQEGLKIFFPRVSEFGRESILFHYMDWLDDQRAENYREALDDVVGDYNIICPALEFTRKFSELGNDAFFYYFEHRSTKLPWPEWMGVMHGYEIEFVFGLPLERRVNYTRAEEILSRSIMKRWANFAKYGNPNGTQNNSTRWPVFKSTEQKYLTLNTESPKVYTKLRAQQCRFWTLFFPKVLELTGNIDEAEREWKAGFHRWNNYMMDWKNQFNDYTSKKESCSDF
Chain of Cholinesterase (Equus caballus) (P81908 whole entry): as above
T1 sequence (P22303 whole entry): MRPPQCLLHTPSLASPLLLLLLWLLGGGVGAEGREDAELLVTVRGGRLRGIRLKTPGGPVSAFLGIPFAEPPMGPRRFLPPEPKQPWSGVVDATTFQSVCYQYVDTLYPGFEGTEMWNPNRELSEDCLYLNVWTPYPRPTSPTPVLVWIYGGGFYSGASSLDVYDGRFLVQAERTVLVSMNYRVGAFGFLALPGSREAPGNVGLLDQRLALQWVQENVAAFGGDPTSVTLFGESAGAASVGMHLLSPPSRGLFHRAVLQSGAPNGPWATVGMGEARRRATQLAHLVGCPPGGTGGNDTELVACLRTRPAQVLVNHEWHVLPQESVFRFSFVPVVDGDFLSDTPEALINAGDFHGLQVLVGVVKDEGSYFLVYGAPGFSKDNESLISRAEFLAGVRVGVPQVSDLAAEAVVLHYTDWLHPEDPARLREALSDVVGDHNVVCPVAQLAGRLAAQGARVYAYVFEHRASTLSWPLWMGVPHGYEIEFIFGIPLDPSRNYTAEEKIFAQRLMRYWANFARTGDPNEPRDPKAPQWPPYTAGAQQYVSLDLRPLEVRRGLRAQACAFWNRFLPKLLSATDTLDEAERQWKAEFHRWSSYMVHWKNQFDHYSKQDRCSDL
Chain of Cholinesterase (Homo sapiens, UniProt P06276) (P06276 whole entry): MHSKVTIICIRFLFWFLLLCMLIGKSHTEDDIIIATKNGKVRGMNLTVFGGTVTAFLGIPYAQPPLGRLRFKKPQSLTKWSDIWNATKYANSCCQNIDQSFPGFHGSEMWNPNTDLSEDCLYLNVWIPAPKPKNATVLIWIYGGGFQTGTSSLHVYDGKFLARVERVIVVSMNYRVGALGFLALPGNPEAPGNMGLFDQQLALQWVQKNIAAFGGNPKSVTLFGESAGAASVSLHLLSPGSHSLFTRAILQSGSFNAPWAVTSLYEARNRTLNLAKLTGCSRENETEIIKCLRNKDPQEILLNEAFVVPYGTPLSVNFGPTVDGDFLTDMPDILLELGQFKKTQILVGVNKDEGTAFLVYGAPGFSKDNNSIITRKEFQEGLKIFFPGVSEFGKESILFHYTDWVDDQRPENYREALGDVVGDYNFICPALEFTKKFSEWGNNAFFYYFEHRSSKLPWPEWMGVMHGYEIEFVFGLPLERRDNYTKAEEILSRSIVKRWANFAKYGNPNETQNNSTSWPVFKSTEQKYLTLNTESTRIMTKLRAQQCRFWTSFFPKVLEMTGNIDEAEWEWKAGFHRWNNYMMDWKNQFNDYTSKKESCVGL

Compound | inhibition [1] [%] | Activity [2] | Activity [3] | Activity [4] [equiv] | Activity [5] | IC50 [6] [µM] | Activity [7] | Activity [8] | K [9] [nM] | inhibition [10] [%] | IC50 [11] [nM] | K [12] [h⁻¹] | Ratio [13] [µM⁻¹ min⁻¹] | IC50 [14] [nM] | K [15] [min⁻¹] | T1/2 [16] [h] | viability at 24 h [17] [%] | inhibition [18] [%] | Activity [19]
CN1c2ccc(O)cc2CN(Cc2ccccc2)C1c1ccccc1 (centres undefined) | 16 | inactive | Active | 3.9 | Non-toxic | 14.8 | Active | – | – | – | – | – | – | – | – | – | – | – | –
CCCCCCCNC(=O)Oc1ccc2c(c1)CN(C)C(c1cccs1)N2C (centres undefined) | – | – | – | 0.2 | – | – | – | Active | 14.3 | 0 | 14 | 0.14 | 9.79 | 13 | 0.14 | 5 | > 80 | – | –
CCCCCCCNC(=O)Oc1ccc2c(c1)CN(Cc1ccccc1)C(c1ccccc1)N2C (centres undefined) | – | – | – | 1.7 | – | – | – | Active | – | – | 34 | – | – | – | – | – | > 80 | 17 | Non-toxic
